Only some compounds are listed: those with a hit (about 4.5% of all), similar ones and a draw of the others.
UPR XBP1 act: adaptive UPR (XBP1) activation; 330,000 compounds, 0.33% hits; CHO-XBP1 luciferase reporter, IRE1-XBP1 UPR activation, luminescence; percent of tunicamycin response, DMSO as zero; activation, % at 20 µM;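 active means versus positive control, 20 µM dose yields 30% or more activation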;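 further: 100% = tunicamycin at 10 µg/mL and 0% = DMSO only wells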
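Material – CHO cell line with stable XBP1 luciferase reporter · Buffer or medium – F12 plus 10% FBS · Compound – single point, 20 µM final compound, 1% DMSO · Schedule – 16-18 h cell attachment at 37 °C, then 6 h compound exposure · Signal – Steady-Glo luminescence read · Benchmarks – high control tunicamycin 10 µg/mL final, low control DMSO vehicle only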
p97 ATPase inh: inhibitors of human p97 ATPase | inhibition, % at 8 µM | P55072 | recombinant p97 ATPase, Kinase-Glo ATP luminescence, 3 h | 220,000 compounds, 0.42% hits; in the data active means inhibition above about 15%;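 further: 0% = DMSO vehicle and 100% = wells lacking enzyme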
Target sequence (P55072 whole entry, looked up): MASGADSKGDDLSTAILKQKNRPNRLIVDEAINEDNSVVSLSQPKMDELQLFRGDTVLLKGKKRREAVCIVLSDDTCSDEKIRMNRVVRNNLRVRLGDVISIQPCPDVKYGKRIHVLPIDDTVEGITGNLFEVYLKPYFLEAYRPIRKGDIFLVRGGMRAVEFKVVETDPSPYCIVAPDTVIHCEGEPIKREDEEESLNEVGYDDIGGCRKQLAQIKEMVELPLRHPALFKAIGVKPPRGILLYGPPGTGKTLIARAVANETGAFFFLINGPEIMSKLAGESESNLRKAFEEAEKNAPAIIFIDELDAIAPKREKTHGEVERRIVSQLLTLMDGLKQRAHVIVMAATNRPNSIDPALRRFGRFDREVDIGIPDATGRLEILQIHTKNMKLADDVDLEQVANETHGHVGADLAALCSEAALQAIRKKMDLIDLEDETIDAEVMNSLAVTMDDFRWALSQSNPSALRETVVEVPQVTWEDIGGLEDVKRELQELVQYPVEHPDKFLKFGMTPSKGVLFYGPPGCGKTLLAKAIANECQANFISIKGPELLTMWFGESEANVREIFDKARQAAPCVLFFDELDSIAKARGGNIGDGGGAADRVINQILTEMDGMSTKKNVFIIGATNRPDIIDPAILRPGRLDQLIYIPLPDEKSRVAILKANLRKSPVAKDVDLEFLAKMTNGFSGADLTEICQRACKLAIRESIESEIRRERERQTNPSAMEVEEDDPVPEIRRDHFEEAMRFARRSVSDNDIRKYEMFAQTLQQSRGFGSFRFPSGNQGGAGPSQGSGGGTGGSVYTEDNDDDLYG
CHOP inhibitor: blocks CHOP induction under ER stress. CHO-K1 CHOP-promoter luciferase, tunicamycin-induced, 15-18 h. inhibition, % at 10 µM. 220,000 compounds, 3.8% hits;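 active means compounds that reduced the stress-induced luciferase reporter signal by more than about 70% of percent inhibition, limit read from the data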;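 further: 0% = tunicamycin plus vehicle and 100% = wells without tunicamycin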
CHOP UPR activ: apoptotic UPR (CHOP) activation | CHO-CHOP luciferase reporter, luminescence; percent of tunicamycin response over DMSO baseline | AID 449763 | 330,000 compounds, 0.34% hits | activation, % at 10 µM;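 active means at 10 µM dose, activation of 40% or more, normalized to positive control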;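 further: 100% = tunicamycin at 10 µg/mL and 0% = DMSO alone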
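Test system: CHO CHOP reporter cells. Input: 500 CHO-CHOP cells per well. Medium: F12 with 10% FBS. Technique: luciferase luminescence. Measure: percent activation relative to tunicamycin control. Dosing: 10 µM compound, 0.5% DMSO. Timing: 16-18 h cell attachment, then 6 h compound exposure, 37 °C.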
HCV NS3 hel inh: inhibitors of Hepatitis C virus NS3 helicase | NS3 helicase DNA unwinding, Cy5 molecular beacon fluorescence | inhibition, % at 10.9 µM | 290,000 compounds, 0.56% hits;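 active means inhibition above the mean of all tested compounds plus 3 SD, set per campaign, cut at about 35% in these data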;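 further: 0% = DMSO wells and 100% = thioflavine S control wells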
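Control set: DMSO versus 110 µM thioflavine S; Material: NS3 helicase fragment of HCV; Measured by: Cy5 fluorescence at 0 and 60 min, beacon hairpin quenching; Read-out basis: percent inhibition from t60/t0 fluorescence ratio; Times: reaction time 60 min, 25 °C; Repeats: single replicate; Compound dosing: single dose, 10.9 µM nominal final, DMSO 0.8% final.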
PfM18AAP inh: blocks P. falciparum M18 aspartyl aminopeptidase. recombinant PfM18AAP, H-Glu-NHMec fluorogenic cleavage. AID 1822. 290,000 compounds, 1.2% hits. inhibition, % at 7.35 µM;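 active means inhibition above the campaign mean inhibition over all tested compounds plus 3 SD, cut at about 28% in these data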;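 further: 0% = plate median of test compound wells and 100% = 2 mM ZnCl2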
Starred values were filed as active, the others as inactive.

`CCCc1cc(=O)[nH]c(N2CCN(Cc3ccc4c(c3)OCO4)CC2)n1` gave HCV NS3 hel inh -7 and PfM18AAP inh -5.
Screening CC(/C=N/n1c(-c2ccco2)n[nH]c1=S)=C\c1ccccc1 returned UPR XBP1 act 0, p97 ATPase inh -2, CHOP inhibitor 25, CHOP UPR activ -1, HCV NS3 hel inh 7 and PfM18AAP inh 17.
For Cc1nc(SCC(=O)N(CC(C)C)C2CCS(=O)(=O)C2)c2c(C)c(C)sc2n1 (stereo unspecified) the results were UPR XBP1 act 4 and CHOP UPR activ 1.
For O=C(C[n+]1ccccc1)Nc1nc2ccccc2s1 the results were UPR XBP1 act 2, p97 ATPase inh 1, CHOP inhibitor -24, CHOP UPR activ 1, HCV NS3 hel inh 7 and PfM18AAP inh -6.
CCOC(=O)C(CCCCOc1cccc(CC)c1)C(=O)OCC was read as UPR XBP1 act -2, p97 ATPase inh -4, CHOP inhibitor 71*, CHOP UPR activ 4, HCV NS3 hel inh -2 and PfM18AAP inh -4.
For CCc1ccc(N(CC(=O)NCC2CCCO2)C(=O)CCC(=O)Nc2nccs2)cc1 (stereo unspecified) the results were UPR XBP1 act -1, CHOP UPR activ 0, HCV NS3 hel inh -8 and PfM18AAP inh -2.
For CCc1ccc(-c2nc(CN3CCC(C(=O)N4CCN(c5ccccc5)CC4)CC3)c(C)o2)cc1 the results were UPR XBP1 act 4, p97 ATPase inh -13, CHOP inhibitor 98*, CHOP UPR activ 2, HCV NS3 hel inh -54 and PfM18AAP inh -17.
For Nc1ccccc1C(=O)N1O[C@@H]2C=C[C@H]1C2 the results were UPR XBP1 act -1 and CHOP UPR activ 1.
`CCCC(=O)N(C1CC(C)C(C#N)(C#N)C1(C#N)C#N)N(C)C` (stereo unspecified) gave UPR XBP1 act -10, p97 ATPase inh -2, CHOP inhibitor -80, CHOP UPR activ -7, HCV NS3 hel inh 2 and PfM18AAP inh -25.
Screening CCOC(=O)c1c(N)sc(C(O)(C(F)(F)F)C(F)(F)F)c1-c1ccccc1 returned UPR XBP1 act -1, p97 ATPase inh -5, CHOP inhibitor 105*, CHOP UPR activ 0, HCV NS3 hel inh -22 and PfM18AAP inh -8.
CCCCN(C(=O)c1ccc(S(=O)(=O)N(C)C)cc1)c1nc2ccccc2s1 was read as UPR XBP1 act -3, p97 ATPase inh 0, CHOP inhibitor 71*, CHOP UPR activ 2, HCV NS3 hel inh 7 and PfM18AAP inh 8.
Cc1cccc(/C=c2\s/c(=C\C(=O)C(C)(C)C)[nH]c2=O)c1 was read as UPR XBP1 act 5, p97 ATPase inh -2, CHOP inhibitor 19, CHOP UPR activ 3, HCV NS3 hel inh 4 and PfM18AAP inh -2.
O=C(c1ccco1)[C@@H]1[C@@H]2C(=O)N(c3ccc(Br)cc3)C(=O)[C@@H]2C2c3ccccc3C=CN21 (stereo partly specified) was read as p97 ATPase inh 2, HCV NS3 hel inh 43* and PfM18AAP inh 13.
Screening COc1ccc(CNc2nc3c(c(C(F)(F)F)n2)CCCCC3)cc1 returned p97 ATPase inh 5, CHOP inhibitor 90*, HCV NS3 hel inh 0 and PfM18AAP inh 1.
Cc1ccccc1-c1noc(-c2ccccc2F)n1 was read as UPR XBP1 act 4, p97 ATPase inh 0, CHOP inhibitor 78*, CHOP UPR activ 1, HCV NS3 hel inh 3 and PfM18AAP inh -5.
`Cc1cc(C)cc(OCC(=O)N2N=C(C(F)(F)F)CC2(O)C(C)(C)C)c1` (stereo unspecified) gave UPR XBP1 act -2, p97 ATPase inh -3, CHOP inhibitor 78*, CHOP UPR activ -2, HCV NS3 hel inh 0 and PfM18AAP inh -3.
`CCOC(=O)CSc1nc2c(sc(=S)n2-c2ccccc2)c(=O)n1-c1ccc(OC)cc1OC` gave UPR XBP1 act -2, CHOP UPR activ -1, HCV NS3 hel inh 10 and PfM18AAP inh 30*.
`CC1CCCN(CCCN2C(=O)C3C(C(=O)Nc4ccc(Cl)cc4)C4C=CC3(O4)C2C(=O)NC2CCCCC2)C1` (stereo unspecified) gave UPR XBP1 act 6, CHOP UPR activ 2, HCV NS3 hel inh -15 and PfM18AAP inh -12.
`Cc1ccc(C)c(OCC(=O)NNC(=O)CCN2CCN(c3ccccc3)CC2)c1` gave UPR XBP1 act 1 and CHOP UPR activ 1.
CC(C)(C)C1(O)CC(C(F)(F)F)=NN1C(=O)CCCc1ccccc1 (stereo unspecified) was read as UPR XBP1 act -1, p97 ATPase inh 4, CHOP inhibitor 88*, CHOP UPR activ 0, HCV NS3 hel inh -16 and PfM18AAP inh 7.
`Cc1ccccc1NC(=O)C1CCN(C(=O)N2CCOc3ccccc32)CC1` gave UPR XBP1 act 1, CHOP UPR activ -1, HCV NS3 hel inh 4 and PfM18AAP inh -6.
For COc1ccc(OC)c(NC(=O)c2ccccc2SC)c1 the results were UPR XBP1 act 0, p97 ATPase inh 1, CHOP inhibitor 4, CHOP UPR activ 1, HCV NS3 hel inh 3 and PfM18AAP inh -14.
`Cc1ccc2oc(=O)n(CCOc3ccccc3C)c2c1` gave UPR XBP1 act -1, p97 ATPase inh -2, CHOP inhibitor 28, CHOP UPR activ 0, HCV NS3 hel inh 18 and PfM18AAP inh 2.
CC1(C)Cc2c(sc3c2c(=N)n(Cc2ccco2)c(=O)n3Cc2ccccc2)CO1 was read as UPR XBP1 act 2, p97 ATPase inh -1, CHOP inhibitor 70*, CHOP UPR activ -4, HCV NS3 hel inh -17 and PfM18AAP inh -6.
`Cc1ccnc(N2C3CCC2CC(O)(c2ccccc2)C3)n1` (stereo unspecified) gave UPR XBP1 act -2, p97 ATPase inh -2, CHOP inhibitor -5, CHOP UPR activ 0, HCV NS3 hel inh 0 and PfM18AAP inh -13.
Screening COc1ccc(NC(=O)CCl)cn1 returned UPR XBP1 act -1, p97 ATPase inh 25*, CHOP inhibitor -5, CHOP UPR activ -2, HCV NS3 hel inh -9 and PfM18AAP inh -2.
For COc1ccc(OCC(=O)N(Cc2ccco2)C2CCS(=O)(=O)C2)cc1 (stereo unspecified) the results were UPR XBP1 act 3, p97 ATPase inh -7, CHOP inhibitor -17, CHOP UPR activ 0, HCV NS3 hel inh 34 and PfM18AAP inh -6.
Screening Cc1noc(C)c1CSc1nc2ccccc2s1 returned UPR XBP1 act 1, p97 ATPase inh 1, CHOP inhibitor -14, CHOP UPR activ 0, HCV NS3 hel inh 6 and PfM18AAP inh -6.
`Cc1ccccc1OCC(=O)NC(=S)Nc1ccc(S(=O)(=O)NC2CCCCC2)cc1` gave UPR XBP1 act -4, p97 ATPase inh 0, CHOP inhibitor 77*, CHOP UPR activ -2, HCV NS3 hel inh -8 and PfM18AAP inh -1.

High-throughput results from PubChem.
